This is a sample that favours compounds with a hit; in the whole collection about 3% have one here.
S100A4 MyoIIA: S100A4-myosin IIA interaction inhibition; P26447; S100A4/TAMRA-MyoIIA peptide fluorescence polarization; inhibition, % at 10.7 µM; 360,000 compounds, 0.14% hits;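 active = mean inhibition of at least 70% across replicates, with every replicate also reaching that level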
Target sequence (P26447 whole entry, looked up): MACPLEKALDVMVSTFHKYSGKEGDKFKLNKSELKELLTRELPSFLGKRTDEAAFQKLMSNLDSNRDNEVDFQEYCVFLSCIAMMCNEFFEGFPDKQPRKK
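Compound dosing: one dose per compound; test system: human S100A4 monomer with TAMRA-labelled myosin IIA peptide; probe or stimulus: TAMRA-labelled myosin IIA heavy-chain peptide probe, 5 nM; medium: HEPES buffer with Ca2+, pH 7.2; schedule: 5 min incubation before reading; benchmarks: neutral control DMSO, positive control TFP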
SIRT5 block: inhibitors of human sirtuin-5 desuccinylase; Q9NXA8; Purified SirT5, succinyl-peptide AMC, trypsin-coupled fluorescence; inhibition, % at 15 µM; 330,000 compounds, 1.1% hits; AID 652115; in the data active = inhibition above about 15%
Target sequence (Q9NXA8 whole entry, looked up): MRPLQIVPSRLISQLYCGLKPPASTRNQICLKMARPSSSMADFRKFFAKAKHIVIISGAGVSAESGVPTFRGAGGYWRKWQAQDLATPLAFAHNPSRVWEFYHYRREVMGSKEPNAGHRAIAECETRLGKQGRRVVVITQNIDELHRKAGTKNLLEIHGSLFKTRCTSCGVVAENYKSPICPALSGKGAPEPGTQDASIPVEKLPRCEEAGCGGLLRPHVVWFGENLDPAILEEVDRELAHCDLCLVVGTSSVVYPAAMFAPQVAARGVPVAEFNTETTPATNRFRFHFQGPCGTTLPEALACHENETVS
PGC1a acetyl inh: lowers PGC1a acetylation signal in U2OS cells; AlphaScreen anti-acetyl-lysine; with virally co-expressed GCN5 acetyltransferase; inhibition, % at 15.6 µM; 350,000 compounds, 0.17% hits;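 active = every replicate shows inhibition of at least 40%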;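 also: 0% = neutral control wells and 100% = positive control wells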
Cneo AK release: causes C. neoformans cell lysis; adenylate kinase release luminescence, 4 h; normalised: neutral wells 0, clomiphene wells 100; lysis activity, % at 15 µM; 360,000 compounds, 0.2% hits;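 active = mean lysis activity across replicates of at least 80%, whatever share of replicates individually reach that level; inactive = mean lysis activity below 80%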
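Material – log-phase Cryptococcus neoformans yeast cells · Input – 5 × 10^6 yeast cells/mL · Medium – fresh YPD growth medium · Doses – single compound concentration per well · Timing – static 4 h at 37 °C with compound, 1 h detection · Detection – adenylate kinase release luminescence · Read-out – signal increase indicating cell lysis · Control set – Clomiphene as positive lysis control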
Statin myotox sup: suppression of simvastatin myotoxicity; C2C12 myotubes + simvastatin, ATP luminescence, 48 h; scaled: DMSO 0, geranylgeraniol control 100; rescue of ATP level, % at 7.49 µM; 330,000 compounds, 0.78% hits; AID 602340;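 active = mean ATP rescue above about 67%, or every replicate alone reaching that limit, limit read from the data, passing the limit was not always enough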;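 also: myotubes were challenged with 10 µM simvastatin during compound exposure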
rRNA inh HTS: selective bacterial rRNA inhibition in E. coli; 350,000 compounds, 1.6% hits; AID 720706; E. coli WT GFP vs humanized-ribosome RFP mutants, fluorescence, 24 h; active compounds read low; DMSO median 0, no signal -100; GFP signal change (wild-type ribosome), % (test concentration not listed);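 active = significant combined selectivity score with lowered wild-type GFP, culture density cut under 30%, mutant RFP and density less affected; inactive = any of these conditions unmet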
Active calls of the source: *; nt = no result shown.

SMILES	S100A4 MyoIIA	SIRT5 block	PGC1a acetyl inh	Cneo AK release	Statin myotox sup	rRNA inh HTS
Clc1cccc(Cl)c1/C=N/Nc1c(Cl)cncc1Cl	-5	-6	-7	nt	nt	-16*
COCC(=O)N1C[C@@H](C)[C@@H](OC)CN(C)C(=O)c2cc(NC(=O)Nc3cccc(F)c3)ccc2OC[C@H]1C	-12	4	-10	2	-1	-2
C[C@@H]1CN([C@@H](C)CO)C(=O)c2cc(NC(=O)Nc3ccc(F)cc3)ccc2O[C@@H](C)CCCCO[C@H]1CN(C)S(=O)(=O)c1ccccc1	0	3	-7	101*	nt	6
CN(C)C(=O)c1ccc(-c2ccccc2[C@H]2[C@@H](CO)N(C(=O)C3CCCC3)[C@H]2C#N)cc1	-10	-4	-7	nt	nt	5
N/C(=N\OC(=O)CCCOc1ccccc1)c1ccc([N+](=O)[O-])cc1	3	0	90*	nt	nt	16
Cc1ccc(C2C=C(c3ccccc3OC(F)F)Nc3ncnn32)cc1 (stereo not drawn)	nt	nt	0	0	107*	nt
O=C(NC[C@@H]1CC[C@H]2[C@H](CN2S(=O)(=O)c2ccccc2)O1)NC1CCCCC1	-2	-2	nt	nt	nt	nt
COc1ccc(NC(=O)Nc2ccc3c(c2)CC(=O)N([C@H](C)CO)C[C@H](C)[C@H](CN(C)S(=O)(=O)c2ccc(C)cc2)O3)cc1	nt	nt	nt	nt	nt	-1
C[C@H]1CCCCO[C@H](CN(C)S(=O)(=O)c2ccc(Cl)cc2)[C@@H](C)CN([C@@H](C)CO)C(=O)c2cc(NS(=O)(=O)c3cccs3)ccc2O1	-17	6	-1	89*	nt	-3
O=C(O)c1ccc(Cl)cc1NC(=O)C1CCN(S(=O)(=O)c2cccs2)CC1	-2	nt	-7	10	-7	-18*
COc1cc(OC)cc(-n2nc(C(=O)NCCCN3CCOCC3)c3ccccc3c2=O)c1	nt	nt	-2	0	nt	nt
C=CCNC(=O)CN1CCC(c2nc3cc(C)c(C)cc3[nH]2)CC1	2	18*	4	-5	-3	-6
COc1ccc(NC(=O)c2cccnc2N2CCCC2)cc1	-6	19*	-1	0	9	7
C[C@H](O)C#Cc1ccc2c(c1)O[C@@H](CN(C)C(=O)C1CCCCC1)[C@@H](C)CN([C@H](C)CO)S2(=O)=O	9	6	7	-1	5	-1
Cc1ccc(S(=O)(=O)Nc2ccc3c(c2)C(=O)N([C@@H](C)CO)C[C@H](C)[C@@H](CN(C)C(=O)CCCN(C)C)OCCCC[C@H](C)O3)cc1	-1	-4	11	-1	nt	5
COc1ccc(C2C(C(C)=O)=C(O)C(=O)N2c2ccc(Br)cn2)cc1 (stereo not drawn)	nt	nt	-17	7	136*	nt
C[C@@H]1CN([C@H](C)CO)C(=O)c2cc(C#CC3CCCC3)cnc2O[C@H]1CN(C)C(=O)C1CCCCC1	-43	12	-6	0	-45	0
COc1ccc(S(=O)(=O)N(C)C[C@H]2OCCCC[C@H](C)Oc3ccc(NC(=O)C4CCCCC4)cc3C(=O)N([C@@H](C)CO)C[C@H]2C)cc1	1	6	-6	0	nt	1
CSc1ccccc1NC(=O)COC(=O)CCC(=O)c1ccc(F)cc1	6	20*	-8	nt	4	-6
Cc1cc(C(=O)Nc2cccc3c2O[C@@H](CN(C)CC2CC2)[C@H](C)CN([C@H](C)CO)C3=O)n(C)n1	5	1	-2	-6	1	-1
Cc1nn(CC(=O)NCc2ccccc2)c(C)c1[N+](=O)[O-]	nt	nt	6	2	84*	nt
COC(=O)C[C@H]1CC[C@H]2[C@@H](COc3ccc(NS(=O)(=O)c4ccccc4F)cc3C(=O)N2C)O1	-25	-2	8	nt	nt	1
C[C@H](CO)N1C[C@H](C)[C@H](CN(C)S(=O)(=O)c2cccs2)Oc2ccc(NC(=O)Cc3cn(C)c4ccccc34)cc2C1=O	-8	2	0	-1	104*	0
CCOC(=O)[C@]12CCC=C1N(Cc1ccccc1)C(=O)[C@H](CC(=O)NCCc1ccccc1OC)C2	-6	2	nt	nt	nt	-16
COc1ccc(S(=O)(=O)N(C)C[C@H]2OCCCC[C@H](C)Oc3ccc(NS(=O)(=O)c4ccc(C)cc4)cc3C(=O)N([C@H](C)CO)C[C@H]2C)cc1	-34	29*	9	6	9	0
SMILES	S100A4 MyoIIA	SIRT5 block	PGC1a acetyl inh	Cneo AK release	Statin myotox sup	rRNA inh HTS
CS(=O)(=O)c1sc(C#N)c2c1C(=O)CC(c1ccccc1)C2 (stereo not drawn)	-6	2	16	-5	nt	-26*
O=C(Nc1ccc(N2CCCCC2)cc1)c1ccc([N+](=O)[O-])o1	-3	2	nt	0	61	-4
C[C@@H]1CN([C@@H](C)CO)C(=O)c2cccc(NC(=O)CCCCCC(=O)Nc3ccccc3N)c2O[C@H]1CN(C)Cc1ccc(-c2ccccc2)cc1	2	18*	-32	nt	nt	0
O=S(=O)(O)c1ccc(N=NNc2ccc(Br)cc2)cc1	-1	1	8	-1	5	-12
COCC#Cc1cnc2c(c1)C(=O)N([C@H](C)CO)C[C@H](C)[C@H](CN(C)C(=O)C1CCC1)O2	133*	6	nt	-4	1	5
COC(=O)c1c(NC(=O)CSc2n[nH]c(N)n2)sc(C)c1C	nt	nt	5	-1	-1	nt
CCOP(=O)(OCC)C1NC(=O)N(c2ccccc2)C1=O (stereo not drawn)	-1	30*	nt	5	16	8
COc1ccc(NC(=O)c2cccnc2N2CCCCC2)cc1	nt	nt	-6	1	nt	nt
CCC1CCCCN1C(=O)CSc1nnc(-c2ccc(Cl)cc2)o1 (stereo not drawn)	9	nt	nt	0	8	1
C[C@H]1CN([C@@H](C)CO)C(=O)c2cc(NC(=O)Nc3ccc(C(F)(F)F)cc3)ccc2O[C@H]1CN(C)C(=O)Nc1ccc2c(c1)OCO2	1	6	0	1	35	1
O=C(Nc1nnc(C2=COCCO2)o1)c1ccc(Cl)cc1	-2	-2	nt	nt	nt	-55
CN(C)C(=O)C[C@@H]1C[C@@H]2c3cc(NS(=O)(=O)c4ccc(F)cc4)ccc3O[C@@H]2[C@H](CO)O1	nt	nt	-7	-9	2	2
Cc1ccc(C)c(NC(=O)C2CCCN(S(=O)(=O)c3c(C)noc3/C=C/N(C)C)C2)c1 (stereo not drawn)	122*	-6	-2	-2	32	4
NS(=O)(=O)c1cccc2c1c([N+](=O)[O-])cc1nc(O)c(O)nc12	5	16*	-3	0	3	nt

Screening results (PubChem)
